Source: PubChem BioAssay
Rows were chosen to be rich in hits. Some 2.3% of all compounds tested hit in one or more screens of this group.
TRPC4 PAM: positive allosteric modulators of TRPC4, primary screen, cell-based, mouse TRPC4beta, HEK293 mu-opioid, Fluo-4 calcium; Short transient receptor potential channel 4 (Mus musculus), Q9QUQ5; DAMGO EC20, Fluo-4 Ca2+ flux; hits give high values; B-score at 10 µM; 310,000 tested, 0.42% active;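 active = B-score of calcium response area above 5 SD of library B-scores, with initial fluorescence ratio within 5 SD of library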;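 note: B-score of integrated fluorescence ratio over time as area under calcium response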
TRPC6 inhibitor: mouse TRPC6 channel inhibitors, primary screen, cell-based, HEK293, membrane potential dye | AID 2553, 2010 | ACh-evoked depolarization; hits give low values | Short transient receptor potential channel 6 (Mus musculus), Q61143 | B-score at 10 µM | 310,000 tested, 1.1% active;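 active = B-score under library mean minus 3 SD, initial fluorescence not abnormally high, positive integrated signal ratio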;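 note: B-score derived from integrated fluorescence ratio over the kinetic read; more negative B-score means stronger inhibition of depolarization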
Target sequence (Q61143 whole entry, looked up): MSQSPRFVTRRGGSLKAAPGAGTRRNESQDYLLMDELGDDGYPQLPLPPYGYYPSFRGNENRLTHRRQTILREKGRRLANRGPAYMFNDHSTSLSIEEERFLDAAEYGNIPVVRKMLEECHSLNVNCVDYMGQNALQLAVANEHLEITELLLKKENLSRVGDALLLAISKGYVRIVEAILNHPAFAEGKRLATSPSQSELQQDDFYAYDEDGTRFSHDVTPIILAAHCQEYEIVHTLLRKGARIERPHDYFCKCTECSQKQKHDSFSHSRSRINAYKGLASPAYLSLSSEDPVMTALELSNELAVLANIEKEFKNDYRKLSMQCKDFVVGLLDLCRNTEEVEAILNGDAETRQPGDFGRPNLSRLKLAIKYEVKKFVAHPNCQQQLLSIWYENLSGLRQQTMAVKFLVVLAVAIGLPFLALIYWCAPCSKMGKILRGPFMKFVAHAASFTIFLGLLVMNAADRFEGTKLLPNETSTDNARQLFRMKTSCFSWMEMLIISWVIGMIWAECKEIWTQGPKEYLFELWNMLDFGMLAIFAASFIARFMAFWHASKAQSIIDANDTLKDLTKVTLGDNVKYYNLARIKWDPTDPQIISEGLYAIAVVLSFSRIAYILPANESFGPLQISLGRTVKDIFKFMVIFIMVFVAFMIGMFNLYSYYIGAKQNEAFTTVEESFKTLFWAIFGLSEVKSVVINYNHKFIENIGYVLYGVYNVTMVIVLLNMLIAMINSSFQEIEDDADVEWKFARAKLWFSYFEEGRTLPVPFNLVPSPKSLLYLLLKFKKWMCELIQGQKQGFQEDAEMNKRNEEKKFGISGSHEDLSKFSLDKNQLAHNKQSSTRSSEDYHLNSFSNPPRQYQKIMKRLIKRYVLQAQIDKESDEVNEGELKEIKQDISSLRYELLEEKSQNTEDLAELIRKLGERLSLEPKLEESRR
TRPC4 block: inhibitors of mouse TRPC4 channel, primary screen, Fluo4 calcium, HEK293 TRPC4beta/mu-opioid cells; 300,000 tested, 0.39% active; DAMGO-evoked Fluo4 calcium flux; hits give low values; B-score at 10 µM; Short transient receptor potential channel 4 (Mus musculus), Q9QUQ5;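 active = B-score over 3 SD under the library average, no early fluorescence shift, positive overall ratio signal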
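Assay system: TRPC4beta/mu-opioid receptor HEK293 cell line; compound dosing: single concentration per test compound; detection: Fluo4 Ca2+ flux fluorescence; evaluation: per-well B score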
TRPC6 act: mouse TRPC6 channel activators, primary screen, cell-based, HEK293, membrane potential dye; Short transient receptor potential channel 6 (Mus musculus), Q61143; HEK293-TRPC6 membrane potential dye fluorescence; hits give high values; B-score at 10 µM; 310,000 tested, 0.13% active;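 active = B-score of the integrated fluorescence ratio above library mean plus 3 SD, and starting fluorescence ratio within library mean plus 5 SD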;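 note: higher score means more depolarization so channel activation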
TRPC4 agonist: activators of mouse TRPC4 channel, primary screen, Fluo4 calcium, HEK293 TRPC4beta/mu-opioid cells. Short transient receptor potential channel 4 (Mus musculus), Q9QUQ5. Fluo4 calcium fluorescence; hits give high values. B-score at 10 µM. 310,000 tested, 0.49% active;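 active = B-score above 5 SD of library B-scores, and initial fluorescence ratio not above library mean plus 5 SD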;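 note: positive B-score marks a calcium rise read as TRPC4 activation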
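Assay system: HEK293 cells stably co-expressing mouse TRPC4beta and mu-opioid receptor / Timing: Fluo4 dye loading 45 min at room temperature, 110 s recording / Signal: Fluo4 calcium-sensitive dye fluorescence, kinetic, 1 Hz baseline / Read-out: integrated baseline-normalised fluorescence ratio, converted to per-well B score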
TRPC4 spec 2: second check of whether TRPC6 inhibitors also affect mouse TRPC4. shares compounds with TRPC6 inhibitor. HEK293 TRPC4/MOR, membrane potential dye fluorescence; channel activated by saturating DAMGO dose. inhibition, % at 10 µM. 920 tested, 42% active. AID 2776;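 active = compounds whose fluorescence signal differed from control wells by over 3 SD, either direction, in both duplicate plates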
TRPC4 spec: mouse TRPC4 modulation by TRPC6 hits, confirmation, selectivity assay for TRPC6 inhibitor project, cell-based, HEK293 TRPC4/mu-opioid, membrane potential dye | shares compounds with TRPC6 inhibitor | membrane potential fluorescence | activity change, negative = inhibition, % at 10 µM | 920 tested, 61% active | AID 2777, 2010;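 active = rise or fall in signal beyond 3 SD of buffer-only wells in both replicate plates, either sign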;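 note: integrated kinetic ratio of fluorescence range over baseline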
HEK293 MPD ctr 2-1: nonspecific membrane potential effects, parental HEK293, confirmation, counter-screen for TRPC6 inhibitor project, cell-based, second counter screen; 920 tested, 31% active; AID 2779, 2010; signal change vs control, % at 10 µM; parental HEK293 membrane potential dye fluorescence; maximal acetylcholine challenge after compound addition; shares compounds with TRPC6 inhibitor;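 active = membrane potential signal moving either way by over 3 SD of the maximum-effect control, in both duplicate plates, meaning non-specific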
HEK293 MPD ctr-1: membrane potential modulation in parental HEK293, confirmation, counter-screen for TRPC6 inhibitor project, cell-based; shares compounds with TRPC6 inhibitor; parental HEK293 membrane potential dye fluorescence; membrane potential signal change, % at 10 µM; 920 tested, 60% active;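 active = membrane potential signal shifting up or down by more than 3 SD of buffer-only wells, on both duplicate plates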
HEK293 MPD ctr-2: parental HEK293 membrane potential modulation, confirmation, counter-screen for TRPC6 modulator project, cell-based; shares compounds with TRPC6 inhibitor; membrane potential dye fluorescence; membrane potential signal change, % at 10 µM; 2,400 tested, 51% active; AID 488924, 2010;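 active = membrane potential signal moves up or down beyond 5 SD from buffer-only wells, on both duplicate plates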
HEK293 MPD ctr 2-2: parental HEK293 nonspecific activity of TRPC6 modulators, second screen; shares compounds with TRPC6 inhibitor; membrane potential dye fluorescence; after compound, maximal acetylcholine stimulation; inhibition, % at 10 µM; 2,400 tested, 14% active; AID 488926;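 active = membrane potential signal drops by more than 5 SD from the mean control signal, in both duplicate plates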;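 note: plate controls were acetylcholine ECmax control wells for no effect and buffer only wells for full effect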
TRPC4/MOR mod: TRPC4 modulation by TRPC6 hit compounds, confirmation, selectivity assay for TRPC6 modulator project, cell-based, HEK293 TRPC4/mu-opioid, membrane potential dye, mouse. 2,400 tested, 69% active. percent change from control (negative = decrease, positive = increase), % at 10 µM. membrane potential fluorescence. shares compounds with TRPC6 inhibitor;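 active = membrane potential signal moved up or down beyond 5 SD of buffer control wells, in both duplicate plates, actives on both sides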;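 note: plate controls were assay buffer wells for no effect and DAMGO maximal-effect wells for full effect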
TRPC4 ctr inh 2: second selectivity test of TRPC6 modulators against mouse TRPC4; AID 488928; HEK293 TRPC4/mu-opioid, membrane potential dye fluorescence; stimulated with maximal-effect DAMGO; inhibition, % at 10 µM; 2,400 tested, 55% active; shares compounds with TRPC6 inhibitor;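 active = drop in membrane potential signal beyond 5 SD of the control wells in both duplicate plates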;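 note: TRPC4 counter screen for TRPC6 hits run under conditions tuned for TRPC6 not TRPC4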
TRPC6 block conf: mouse TRPC6 channel inhibitors, confirmation, HEK293 cells, membrane potential dye, duplicate; shares compounds with TRPC6 inhibitor; ACh-evoked depolarization; inhibition, % at 10 µM; 3,300 tested, 43% active; AID 488960, 2010;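 active = fluorescence ratio falls more than 5 SD below the full-stimulation control mean, in both duplicate runs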;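 note: integrated fluorescence ratio of peak minus minimum over baseline after agonist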
TRPC6 act conf: mouse TRPC6 channel activators, confirmation, HEK293 cells, membrane potential dye, duplicate | shares compounds with TRPC6 inhibitor | HEK293-TRPC6 membrane potential dye fluorescence, FDSS | activation, % at 10 µM | 2,800 tested, 11% active | AID 488961, 2010;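 active = ratio signal rise beyond 5 SD above unstimulated control wells' mean, seen in both duplicate runs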;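 note: plate controls were buffer EC0 wells for no effect and acetylcholine ECmax response for full effect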
The depositor's hits bear a star; i = inactive; . = not tested or not shown.

SMILES	TRPC4 PAM	TRPC6 inhibitor	TRPC4 block	TRPC6 act	TRPC4 agonist	HEK293 MPD ctr-2	HEK293 MPD ctr 2-2	TRPC4/MOR mod	TRPC4 ctr inh 2	TRPC6 block conf	TRPC6 act conf	others
CCOC(=O)C1(CCOc2ccccc2)CCN(Cc2ccccc2O)CC1	i	i	i	i	i	.	.	.	.	.	.
CC(C)[N+](C)(C)CC#CC(O)(c1ccccc1)c1ccccc1	i	-9.2*	i	i	i	.	.	.	.	85%*	i	TRPC4 spec 2=i;TRPC4 spec=i;HEK293 MPD ctr 2-1=25%*;HEK293 MPD ctr-1=i
CN1CCN(S(=O)(=O)c2ccc(-c3ccc(Cl)cc3)cc2)CC1	i	i	i	i	i	.	.	.	.	.	.
CCOC(=O)N1CCN(C(=O)c2cccc(S(=O)(=O)Nc3ccc(Br)cc3)c2)CC1	i	-9*	i	i	i	.	.	.	.	i	.	TRPC4 spec 2=i;TRPC4 spec=i;HEK293 MPD ctr 2-1=252%*;HEK293 MPD ctr-1=i
O=C(COC(=O)c1ccccc1C(=O)c1ccccc1)NCCc1ccccc1	i	i	i	i	i	.	.	.	.	.	.
CC(=O)Nc1ccc(OCc2nnc(-c3ccc(Cl)cc3)o2)cc1	i	-6.3*	i	i	i	i	i	i	i	i	i
COc1ccc(NC(=O)CSc2nc3ccccc3c(=O)n2CCCN2CCC(C)CC2)c(OC)c1	i	-9.2*	i	i	i	.	.	.	.	57%*	i	TRPC4 spec 2=22%*;TRPC4 spec=i;HEK293 MPD ctr 2-1=i;HEK293 MPD ctr-1=5.8%*
COCCNc1c2c(nc3c(-c4ccccc4)c(C)nn13)CCC2	i	i	i	i	i	.	.	.	.	.	.
CC(=O)Nc1ccc(S(=O)(=O)N2CCC(N3CCCCCC3)CC2)cc1	i	i	i	i	i	.	.	.	.	.	.
Cc1cc(OCC(=O)N2CCN(c3ccccn3)CC2)c(C)cc1Br	i	i	i	i	i	.	.	.	.	.	.
COc1cc(C(=O)Nc2ccc(NC(=O)c3cccc(Cl)c3)nc2)cc(OC)c1OC	i	-5.4*	i	i	i	i	i	i	i	i	i
CCN(CC)C1CCN(C(=O)CCc2nnc(CCCCc3ccccc3)o2)C1 (stereo not given)	i	-5.2*	i	i	i	i	i	i	i	i	i
COc1ccc(Cn2c(-c3ccc(C)cc3)c[n+]3ccccc23)cc1	i	-6.2*	i	i	i	-232%*	i	-30%*	48%*	46%*	i
CC1=CC(C)(C)NC(=S)N1c1cccc2cc(S(=O)(=O)O)ccc12	i	i	i	i	i	.	.	.	.	.	.
O=C(c1ccc(Br)o1)N1CCN(Cc2ccccc2Cl)CC1	i	i	i	i	i	.	.	.	.	.	.
Cc1ccn2cc(-c3ccc(O)c(O)c3)nc2c1	i	-5.3*	i	i	i	-120%*	i	-23%*	i	i	i
COc1ccc(N2CC(C(=O)NNC(=O)c3ccc(Br)cc3)CC2=O)c(OC)c1 (stereo not given)	i	i	i	i	i	.	.	.	.	.	.
Cc1cc(C)nc(/N=C(\N)N2CCc3ccccc32)n1	i	-6.4*	i	i	i	i	i	-12%*	46%*	i	i
CN(C)CCCN1c2ccc([N+](=O)[O-])cc2CCc2cc([N+](=O)[O-])ccc21	i	-12*	i	i	i	-358%*	86%*	-60%*	84%*	83%*	i
COc1ccc(N=Nc2n(C)c3ccccc3[n+]2C)cc1	i	i	i	i	i	.	.	.	.	.	.
Cn1c(=O)[nH]c(=O)c2c1nc(SCc1ccccc1Cl)n2CC(N)=O	i	i	i	i	i	.	.	.	.	.	.
